Measured values of several laboratories.

CC(=O)c1ccc(Oc2ccc(C(=O)C(Cl)Cl)cc2[N+](=O)[O-])cc1  inhibition (NCI-H1299; cell growth or viability, MTT; 2.5 µM): 92.2%
CC#CCOc1ccc(/C=C/c2cc(OC)cc(OC)c2-c2cnnn2C(=O)NCCc2ccccc2)cc1  inhibition (RAW264.7; NO release, inhibitor, Griess; 10 µM, LPS-stimulated): 82.3%
C=CC(=O)NC1CCN(c2ncc3ncnc(Nc4ccc(Oc5ccc6c(c5)ncn6C)c(C)c4)c3n2)CC1  EC50 (NCI-H1437; cell growth or viability): 4990 nM
N#Cc1c(-c2ccc(Cl)cc2Cl)c(C(N)=O)c(N)n(N)c1=O  inhibition zone (Enterobacter cloacae; microbial growth, well diffusion; ATCC23355; 500 µg/mL): 14 mm
C#CCOc1ccc(/C=C/c2cc(OC)cc(OC)c2-c2cnnn2C(=O)NCC)cc1  inhibition (RAW264.7; NO release, inhibitor, Griess; 10 µM, LPS-stimulated): 71.3%
O=C1c2[nH]cc3c2C(=NCC3)c2c(-c3ccc(O)cc3)c[nH]c21  IC50 (Babesia divergens; parasite growth, SYBR Green; 60 h, blood stage): 614 nM
CC(=O)OCCCOc1ccc(C(=O)C(Cl)Cl)cc1[N+](=O)[O-]  inhibition (NCI-H1299; cell growth or viability, MTT; 2.5 µM): 60.3%
CN(Cc1ccc(C(C)(C)C)cc1)Cc1cccc2ccccc12  inhibition zone (Trichophyton mentagrophytes; microbial growth, disc diffusion; ATCC18748; 0.256 µg/mL, 72 h): ≥ 55 mm
O=C1CC[C@@H](COc2ccc(C(=O)C(Cl)Cl)cc2[N+](=O)[O-])N1  inhibition (NCI-H1299; cell growth or viability, MTT; 2.5 µM): 94.7%
CCCOc1ccc(/C=C/c2cc(OC)cc(OC)c2-c2cnnn2C(=O)NCCc2ccccc2)cc1  inhibition (RAW264.7; NO release, inhibitor, Griess; 10 µM, LPS-stimulated): 69.3%
N#Cc1ccc(Oc2ccc(C(=O)C(Cl)Cl)cc2[N+](=O)[O-])cc1  inhibition (NCI-H1299; cell growth or viability, MTT; 2.5 µM): 96.2%
CN(Cc1ccc(C2(C(F)(F)F)CC2)cc1)Cc1cccc2ccccc12.Cl  MFC (Trichophyton mentagrophytes; microbial killing, broth dilution; ATCC18748; 72 h): 8000 µg/mL
